Laboratory results from ChEMBL document CHEMBL2163188, “Discovery of piragliatin--first glucokinase activator studied in type 2 diabetic patients” (J Med Chem, 2012).

What was measured:
[1] = target: T1, Hexokinase-4 (Homo sapiens) (UniProt P35557); assay: Activation of human recombinant glucokinase assessed as concentration required for 1.5 fold increase in enzymatic activity
T1 sequence (whole entry): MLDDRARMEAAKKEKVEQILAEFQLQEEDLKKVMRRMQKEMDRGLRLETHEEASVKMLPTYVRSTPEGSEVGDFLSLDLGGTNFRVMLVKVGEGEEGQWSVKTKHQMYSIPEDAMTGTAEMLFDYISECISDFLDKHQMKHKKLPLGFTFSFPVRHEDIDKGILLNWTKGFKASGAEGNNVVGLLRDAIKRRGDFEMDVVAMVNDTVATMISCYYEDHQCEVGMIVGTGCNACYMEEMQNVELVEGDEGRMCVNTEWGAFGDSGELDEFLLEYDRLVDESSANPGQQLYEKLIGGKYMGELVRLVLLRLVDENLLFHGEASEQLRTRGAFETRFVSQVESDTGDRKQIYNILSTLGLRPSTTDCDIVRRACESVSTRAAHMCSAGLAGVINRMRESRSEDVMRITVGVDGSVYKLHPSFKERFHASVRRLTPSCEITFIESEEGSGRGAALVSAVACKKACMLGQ
Procedure, shortened: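 Human recombinant GK; activator at fixed concentrations from ∼0.010 to 30 μM, each in duplicate, with glucose held at 5 mM. SC1.5 is the activator concentration giving a 1.5-fold rise in enzymatic activity over untreated GK. Assay CV was about 15%.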

Liver microsomes = assay: Drug degradation in human liver microsomes assessed as formation of metabolite 2 level at 20 uM after 30 mins by LCMS/MS analysis; format: ADME, Microsome; conditions: 0.5 h
Procedure, shortened: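 Pooled human liver microsomes at 1 or 2 mg/mL protein in 0.1 M potassium phosphate pH 7.4 with 3 mM MgCl2, 1 mM EDTA and 1 mM NADPH. Substrate was 20 μM C-14 labelled compound, with 1% methanol final. Incubation ran 30 min after a 5 min preincubation and was stopped with ice-cold methanol or 50% aqueous TFA.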

Q: Which results are given for `CS(=O)(=O)c1ccc(C(CC2CCCC2)C(=O)Nc2ncc(Cl)s2)cc1` (racemic)?
A: Activity [1]: 0.148 µM; Drug metabolism (Liver microsomes): 48 ng/mL

Q: `CS(=O)(=O)c1ccc(C(CC2CCCC2)C(=O)Nc2nccs2)cc1C#N` (racemic) was tested. Which Activity [1] did it give?
A: Its Activity is 0.188 µM.

Q: With `CS(=O)(=O)c1ccc(C(CC2CCCC2)C(=O)Nc2ncc([N+](=O)[O-])s2)cc1` (racemic) as the molecule, how does the Activity [1] read?
A: The Activity was 4.17 µM.

Q: And the Drug metabolism (Liver microsomes)?
A: Its Drug metabolism is less than 10 ng/mL.

Q: Which Activity [1] does the source give for `CS(=O)(=O)c1ccc(C(CC2CCCC2)C(=O)Nc2ncc(C(N)=O)s2)cc1` (racemic) here?
A: The Activity was 0.734 µM.

Q: And the Drug metabolism (Liver microsomes)?
A: Its Drug metabolism is less than 10 ng/mL.
